MrgX1 allo act – allosterically activates human MrgX1 receptor signaling; Q96LB2; MrgX1-HEK293, Fluo-4 calcium flux, FDSS; hits give high values; B-score at 10 µM; 310,000 tested, 0.63% active;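 active means plate-corrected calcium response at least 3 library SD above typical, normal starting fluorescence, not activating the receptor alone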;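 further: compound read alongside a low EC10 to EC30 dose of BAM8-22 agonist; peak minus trough fluorescence over baseline measured at the second addition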
Target sequence (Q96LB2 whole entry, looked up): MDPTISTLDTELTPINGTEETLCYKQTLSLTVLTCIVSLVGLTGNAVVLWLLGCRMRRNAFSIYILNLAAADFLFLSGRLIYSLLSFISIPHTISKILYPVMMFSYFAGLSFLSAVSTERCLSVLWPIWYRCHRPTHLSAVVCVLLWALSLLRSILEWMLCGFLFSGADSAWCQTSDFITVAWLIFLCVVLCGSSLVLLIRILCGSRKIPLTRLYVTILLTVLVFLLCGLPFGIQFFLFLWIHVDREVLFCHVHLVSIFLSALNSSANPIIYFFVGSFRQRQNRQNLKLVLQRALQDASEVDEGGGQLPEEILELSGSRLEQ
MrgX1 agonist – activates human MrgX1 receptor signaling; MrgX1-HEK293 cells, Fluo-4 calcium fluorescence, agonist mode; hits give high values; AID 588627; 310,000 tested, 0.44% active; B-score at 10 µM; Q96LB2;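 active means calcium response B-score plate-corrected fluorescence ratio at least 3 library SD, with starting fluorescence B-score inside 5 SD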
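Assay system: MrgX1-expressing HEK293 cells / Amount: fifteen thousand cells per well / Doses: test compound in the initial addition of three / Timing: cells plated overnight, dye loaded 0.5 h 37 °C, 0.5 h room temperature / Technique: kinetic calcium dye fluorescence, Fluo-4 NW / Control set: positive and negative controls per plate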
RGS4 pot – potentiators or activators of RGS4; AID 463111; 310,000 tested, 0.92% active; B-score at 10 µM; HEK293 M3R/inducible RGS4, carbachol calcium flux Fluo4; hits give low values;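 active means B-score of the integrated calcium signal more than 4 SD below the library mean, with starting fluorescence not abnormally high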;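 further: negative B-score means reduced calcium response which marks RGS4 activation or potentiation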
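Detection: kinetic calcium fluorescence imaging with Fluo4-AM dye, 2 µM / Material: HEK293 cells with stable M3R and inducible RGS4 / Schedule: recording 10 s baseline at 1 Hz, 100 s post-agonist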
MrgX1 antag – antagonists of human MrgX1 receptor; Q96LB2; MRGX1-HEK293 calcium flux, Fluo-4, BAM8-22 antagonism; hits give low values; B-score at 10 µM; 310,000 tested, 1.3% active; AID 588676;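 active means calcium-response B-score plate-corrected more than 3 library SD below zero, starting fluorescence within 5 deviations, no agonist response on first addition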;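 further: peak minus trough fluorescence over baseline after final BAM8-22 challenge near maximal dose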
RGS4 block – human RGS4 inhibition; P49798; HEK293 M3R/RGS4 inducible, Fluo-4 calcium flux; hits give high values; triggered by carbachol at its EC20; B-score at 10 µM; 310,000 tested, 0.45% active; AID 463165;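 active means B-score, a plate-corrected calcium signal, over three deviations above library mean, with baseline fluorescence within five deviations of library mean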;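 further: RGS4 expression induced by doxycycline in cells with stable M3 receptor; B-score is computed from the integrated fluorescence ratio over baseline after carbachol; higher B-score means a larger calcium signal and so more RGS4 inhibition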
Target sequence (P49798 whole entry, looked up): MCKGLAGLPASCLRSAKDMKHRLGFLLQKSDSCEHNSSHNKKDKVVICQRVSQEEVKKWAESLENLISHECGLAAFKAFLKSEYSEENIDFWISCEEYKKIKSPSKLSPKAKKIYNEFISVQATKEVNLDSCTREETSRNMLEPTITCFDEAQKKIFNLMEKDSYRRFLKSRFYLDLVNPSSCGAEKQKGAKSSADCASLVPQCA
MrgX1 antag conf – reconfirmed antagonist of human MrgX1 receptor signaling; remaining BAM8-22 calcium response % of control (hits give low values), % at 10 µM; MrgX1-HEK293, BAM8-22 calcium flux, Fluo-4; hits give low values; 2,300 tested, 19% active; shares compounds with MrgX1 antag;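 active means remaining agonist calcium response no higher than 100% minus 3 SD of agonist-only control wells, with starting fluorescence near control levels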;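 further: agonist BAM8-22 given at a near maximal EC90 to ECmax level; peak minus minimum fluorescence divided by baseline after agonist addition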
HEK293 Ca flux – activity in parental HEK293 cells lacking MrgX1; shares compounds with MrgX1 antag; Fluo-4 calcium fluorescence, FDSS; fluorescence ratio F(max-min)/F0 at 10 µM; 4,000 tested, 2% active; AID 624111;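 active means duplicate-averaged calcium fluorescence ratio at least three times the standard deviation of buffer wells, a nonspecific response in parental cells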
HEK293 Ca counter – counter-screen for MrgX1 allosteric activators: effect in parental HEK293 cells | shares compounds with MrgX1 antag | fluorescence ratio F(max-min)/F0 at 10 µM | parental HEK293 calcium flux, Fluo-4 fluorescence ratio; hits give high values | 4,000 tested, 0.4% active;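 active means calcium fluorescence ratio, averaged over duplicates, at least 3 SD of the buffer-well ratio, meaning a nonspecific response in receptor-free cells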;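 further: untransfected parental HEK293 lacking MrgX1 used as counterscreen for MrgX1 allosteric activators; fluorescence change taken during the second addition on a kinetic imager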
HEK293 Ca cntr2 – MrgX1 activator counter-screen hit in parental HEK293 cells; shares compounds with MrgX1 antag; fluorescence ratio F(max-min)/F0 at 10 µM; Fluo-4 calcium fluorescence (FDSS); hits give high values; 4,000 tested, 8.7% active;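 active means calcium fluorescence ratio at least three times the spread of buffer wells, meaning a non-specific response in parental cells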
An asterisk follows results filed as active; i = inactive; x = no result given. Only some compounds are listed: those with a hit (about 3.5% of all), similar ones and a draw of the others.

SMILES	MrgX1 allo act	MrgX1 agonist	RGS4 pot	MrgX1 antag	RGS4 block	MrgX1 antag conf	HEK293 Ca flux	HEK293 Ca counter	HEK293 Ca cntr2
CCC(C)(C)n1nnnc1C(c1cc2cc3c(cc2[nH]c1=O)OCO3)N1CCCCC1 (centres undefined)	i	i	i	-5.9*	i	i	i	i	i
CCc1nc(SCC(=O)NC2CCCC2)c2oc3ccccc3c2n1	i	i	i	i	i	x	x	x	x
COC(=O)c1ccccc1NC(=O)CC(=O)Nc1ccccc1C(=O)OC	i	i	i	i	i	x	x	x	x
O=C(NCc1ccc2c(c1)OCO2)c1cccc(Cl)c1	i	i	i	-5.2*	i	i	i	i	i
COc1ccc(/C=C2\CCc3ccccc3C2=O)cc1O	i	i	i	i	i	x	x	x	x
Cc1cccc(OCC(=O)NCC(=O)N/N=C/c2cc(Br)cc(Br)c2O)c1	i	i	i	i	i	x	x	x	x
O=C(NCCCCc1ccccc1)c1ccccc1Br	i	i	i	i	i	x	x	x	x
CC(=O)Oc1ccc(C(=O)Nc2cccc3c2CCCC3)cc1	i	i	i	i	i	x	x	x	x
COc1ccc(CNC(=O)CCC(=O)Nc2nnc(C(F)(F)F)s2)cc1	i	i	i	i	i	x	x	x	x
Cc1cc(C(F)(F)F)nc(SCCN2CCCCC2)c1C#N	i	i	i	i	i	x	x	x	x
Cc1cc(C(=O)NNC(=O)/C=C/c2ccccc2Cl)c(C)o1	i	i	i	-15*	i	i	i	i	i
Cc1ccc(OCc2nc(-c3ccc(Cl)cc3)n[nH]2)cc1	i	i	i	i	i	x	x	x	x
N#Cc1sc2nc(-c3ccccc3)cc(-c3ccco3)c2c1N	i	i	i	-10*	i	i	i	i	i
COc1ccccc1CNC(=O)[C@@H]1CCCN1S(=O)(=O)c1ccc(C)cc1	i	i	i	-6.6*	i	i	i	i	i
Cc1cccc(C(C)Nc2ccc([N+](=O)[O-])cn2)c1 (centres undefined)	i	i	i	i	i	x	x	x	x
Cc1ccc(NC(=O)Cc2c(Cl)cccc2Cl)cc1S(=O)(=O)N(C)C	i	i	i	-19*	i	i	i	i	i
CCn1ncc(CN2CCC(Oc3cc(C(=O)NC4CC4)ccc3OC)CC2)c1C	i	i	i	i	i	x	x	x	x
COc1ccc(C(=O)N[C@H](C(=O)OCC(=O)NC(=O)c2cccn2C)C(C)C)cc1	i	i	i	-4.8*	i	i	i	i	i
CCOC(=O)C(C)CC(C)C(=O)N1CCOCCOCCN(C(=O)C(C)CC(C)C(=O)OCC)CCOCC1 (centres undefined)	i	i	i	i	i	x	x	x	x
CCC(=O)Nc1ccc(S(=O)(=O)N2CCc3ccccc3C2)cc1	i	i	i	-7.9*	i	i	i	i	i
O=C(Cc1cccs1)Nc1cccc(-c2nnc(-c3ccco3)o2)c1	i	i	i	-7.4*	i	i	i	i	i
CCOC(=O)c1c(C)[nH]c(C)c1C(=O)COC(=O)c1ccc(Cl)c(S(N)(=O)=O)c1	i	i	i	i	i	x	x	x	x
O=C(OCCN1C(=O)c2ccccc2C1=O)c1cccs1	i	i	i	-5*	i	i	i	i	i
O=C(O)CCn1cc(C(=O)O)c(-c2ccccc2)n1	i	i	i	i	i	x	x	x	x

Screening data (PubChem BioAssay)
